Consider 13 compounds from ChEMBL document CHEMBL1147465, “Nucleic acid-binding ligands identify new mechanisms to inhibit telomerase” (Bioorg Med Chem Lett, 2004).

The test system of one assay is Euplotes aediculatus. Nature of the assay: Inhibition of purified telomerase of Euplotes aediculatus at 50 uM. In outline:
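Endogenous telomerase purified from E. aediculatus, tested in a direct activity assay with inhibitor at 50 µM.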

For assay [1], the system named is Tetrahymena thermophila. The assay is described as follows: Inhibition of telomerase after assembly using recombinant Tetraymena thermophilia TR and TERT at 50 uM.
For assay [2], the system named is Tetrahymena thermophila. The assay is described as follows: Inhibition of telomerase before assembly using recombinant Tetraymena thermophilia TR and TERT at 50 uM.
The target of assay [3] is Telomerase reverse transcriptase (Homo sapiens) (UniProt O14746). The assay is described as follows: Inhibition of human telomerase before assembly using recombinant hTR and hTERT at 50 uM. In outline: (§1)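 Telomerase reconstituted from in vitro transcribed hTR and hTERT translated in vitro in rabbit reticulocyte lysate. Line 2: ligand added to hTR plus hTERT before a 90 min assembly incubation in lysate. Line 1: ligand added to telomerase already assembled in lysate.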
Sequence of Telomerase reverse transcriptase (Homo sapiens) (O14746 whole entry): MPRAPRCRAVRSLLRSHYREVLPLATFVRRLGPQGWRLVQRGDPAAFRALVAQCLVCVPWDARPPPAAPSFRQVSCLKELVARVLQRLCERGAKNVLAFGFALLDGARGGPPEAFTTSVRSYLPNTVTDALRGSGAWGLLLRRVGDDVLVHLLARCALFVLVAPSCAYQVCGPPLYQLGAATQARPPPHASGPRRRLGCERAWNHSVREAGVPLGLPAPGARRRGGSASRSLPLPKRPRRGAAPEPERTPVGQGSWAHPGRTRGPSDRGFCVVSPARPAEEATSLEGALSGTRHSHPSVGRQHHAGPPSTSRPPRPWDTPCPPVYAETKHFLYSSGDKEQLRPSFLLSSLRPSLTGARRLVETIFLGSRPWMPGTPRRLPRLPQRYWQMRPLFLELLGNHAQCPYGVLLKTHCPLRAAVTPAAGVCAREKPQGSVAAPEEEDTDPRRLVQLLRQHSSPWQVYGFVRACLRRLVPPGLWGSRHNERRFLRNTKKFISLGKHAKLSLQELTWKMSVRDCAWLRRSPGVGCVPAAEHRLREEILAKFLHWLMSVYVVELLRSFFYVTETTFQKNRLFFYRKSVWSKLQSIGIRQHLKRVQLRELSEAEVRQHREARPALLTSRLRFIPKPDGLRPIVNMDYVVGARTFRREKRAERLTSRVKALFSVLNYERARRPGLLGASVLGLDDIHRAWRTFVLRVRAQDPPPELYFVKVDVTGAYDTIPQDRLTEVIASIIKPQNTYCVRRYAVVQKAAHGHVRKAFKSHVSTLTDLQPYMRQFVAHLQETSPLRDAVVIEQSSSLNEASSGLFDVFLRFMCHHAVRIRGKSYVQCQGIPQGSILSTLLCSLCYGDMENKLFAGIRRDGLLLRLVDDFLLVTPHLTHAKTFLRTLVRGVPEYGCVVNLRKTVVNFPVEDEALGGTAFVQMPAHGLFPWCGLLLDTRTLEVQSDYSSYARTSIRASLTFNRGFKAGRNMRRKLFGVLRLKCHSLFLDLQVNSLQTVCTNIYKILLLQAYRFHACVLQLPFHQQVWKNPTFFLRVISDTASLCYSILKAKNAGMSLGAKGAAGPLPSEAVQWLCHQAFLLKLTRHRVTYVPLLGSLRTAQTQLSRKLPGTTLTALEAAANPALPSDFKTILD

For assay [4] the target is unchanged. The assay is described as follows: Inhibition of human telomerase after assembly using recombinant hTR and hTERT at 50 uM. The method, boiled down:
as §1

For the compound `CN[C@@H]1[C@@H](O[C@H]2O[C@H](CO)[C@@H](N)[C@H](O)[C@H]2O)OC2C[C@@H](N)[C@@H](O[C@H]3[C@H](O)[C@@H](O)[C@H](N)C[C@@H]3N)OC2[C@@H]1O` (some centres undefined), the inhibition in the assay on Euplotes aediculatus was 0%; with Tetrahymena thermophila [1], 0%; in the assay with Tetrahymena thermophila [2] it was 0%; in assay [3], 30%.

For `CN(C)[C@@H]1C(O)=C(C(N)=O)C(=O)[C@@]2(O)C(O)=C3C(=O)c4c(O)cccc4[C@@](C)(O)[C@H]3C[C@@H]12`, the inhibition in the assay on Euplotes aediculatus was 0%; in the assay on Tetrahymena thermophila [1] it was 0%; with Tetrahymena thermophila [2], 0%; in assay [3], 10%.

Turning to `CN1CCN(c2ccc3[nH]c(-c4ccc5[nH]c(-c6ccc(O)cc6)nc5c4)nc3c2)CC1`, the inhibition was determined as 86% in the assay on Euplotes aediculatus; 15% with Tetrahymena thermophila [1]; 50% in the assay on Tetrahymena thermophila [2]; 34% in assay [4]; 81% in assay [3].

`NCC[C@H](O)C(=O)N[C@@H]1C[C@H](N)[C@@H](O[C@H]2O[C@H](CN)[C@@H](O)[C@H](O)[C@H]2O)[C@H](O)[C@H]1O[C@H]1O[C@H](CO)[C@@H](O)[C@H](N)[C@H]1O`: the inhibition in the assay with Euplotes aediculatus turned out to be 0%; with Tetrahymena thermophila [1], 0%; with Tetrahymena thermophila [2], 0%; in assay [3], 25%.

As for `N=C(N)c1ccc(-c2cc3ccc(C(=N)N)cc3[nH]2)cc1`, the inhibition stood at 0% in the assay with Euplotes aediculatus; 70% with Tetrahymena thermophila [1]; 70% in the assay with Tetrahymena thermophila [2]; 72% in assay [4]; 90% in assay [3].

Regarding `CN[C@@H]1[C@H](O)[C@H](NC)[C@H]2O[C@@]3(O)C(=O)C[C@@H](C)O[C@H]3O[C@@H]2[C@H]1O`, the inhibition (in the assay with Euplotes aediculatus; in the assay with Tetrahymena thermophila [1]; in the assay with Tetrahymena thermophila [2]; in assay [3]) was 0% in each case.

As to `Cn1cc(NC(=O)c2cc(NC(=O)c3cc(NC=O)cn3C)cn2C)cc1C(=O)NCCC(=N)N`, the inhibition in the assay on Euplotes aediculatus stood at 75%; with Tetrahymena thermophila [1], 0%; in the assay with Tetrahymena thermophila [2] it was 0%; in assay [3] it was 10%.

For the compound `Nc1ccc2cc3ccc(N)cc3nc2c1`, the inhibition in the assay with Euplotes aediculatus was determined as 52%; with Tetrahymena thermophila [1], 90%; with Tetrahymena thermophila [2], 90%; in assay [4], 90%; in assay [3], 95%.

Regarding `CCN(CC)CCCC(C)Nc1c2ccc(Cl)cc2nc2ccc(OC)cc12` (centres undefined), the inhibition was determined as 75% with Euplotes aediculatus; 80% in the assay with Tetrahymena thermophila [1]; 93% in the assay on Tetrahymena thermophila [2]; 50% in assay [4]; 82% in assay [3].

Turning to `CN[C@@H]1C[C@H](N)[C@@H](O)[C@H](O[C@H]2O[C@H](CO)[C@H](O)[C@@H]3O[C@@]4(O[C@@H]23)O[C@H]([C@H](N)CO)[C@H](O)[C@H](O)[C@H]4O)[C@H]1O`, the inhibition (with Euplotes aediculatus; in the assay with Tetrahymena thermophila [1]; in the assay with Tetrahymena thermophila [2]; in assay [3]) was 0% throughout.

Take GENTAMICIN: the inhibition with Euplotes aediculatus worked out at 0%; in the assay with Tetrahymena thermophila [1], 0%; with Tetrahymena thermophila [2] it was 0%; in assay [4] it was 19%; in assay [3], 64%.

With `NC[C@@H]1O[C@H](O[C@H]2[C@@H](O)[C@H](O[C@@H]3[C@@H](O)[C@H](N)C[C@H](N)[C@H]3O[C@H]3O[C@H](CO)[C@@H](O)C[C@H]3N)O[C@@H]2CO)[C@H](N)[C@@H](O)[C@@H]1O[C@H]1O[C@H](CO)[C@@H](O)[C@H](O)[C@@H]1O`, the inhibition is 10% in the assay on Euplotes aediculatus; 0% with Tetrahymena thermophila [1]; 0% in the assay on Tetrahymena thermophila [2]; 12% in assay [4]; 50% in assay [3].

On to `NC[C@@H]1O[C@H](O[C@H]2[C@@H](O)[C@H](O[C@@H]3[C@@H](O)[C@H](N)C[C@H](N)[C@H]3O[C@H]3O[C@H](CO)[C@@H](O)[C@H](O)[C@H]3N)O[C@@H]2CO)[C@H](N)[C@@H](O)[C@@H]1O`, for which the inhibition in the assay with Euplotes aediculatus amounted to 0%; with Tetrahymena thermophila [1], 0%; in the assay with Tetrahymena thermophila [2] it was 0%; in assay [4], 29%; in assay [3] it was 60%.

By inhibition is commonly meant the relative decrease from the control value, in per cent.
